According to ChEMBL document CHEMBL1154648, “1,3-Dipolar cycloaddition of C-aryl-N-phenylnitrones to (R)-1-(1-phenylethyl)-3-[(E)-arylmethylidene]tetrahydro-4(1H)-pyridinones: synthesis and antimycobacterial evaluation of enantiomerically pure spiroisoxazolidines” (2010):
Values after ≈ are worked out from the molar mass of the structure shown.

Tests used:
[1] = test system: Mycobacterium tuberculosis; assay: Antitubercular activity against Mycobacterium tuberculosis H37Rv after 28 days by agar dilution method; assay type: functional; details: 672 h
Method in brief: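 Tenfold serial dilutions were incorporated into Middlebrook 7H11 agar with OADC. The H37Rv inoculum came from fresh 7H11/OADC slants, set to 1 mg/mL wet weight in 0.05% Tween 80 saline and diluted 10^-2 (about 10^7 cfu/mL). 5 µL was spotted per tube and incubated at 37 °C, read at 28 days. MIC was the lowest concentration giving complete growth inhibition, tested in triplicate.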

[2] = test system: Mycobacterium tuberculosis; assay: Ratio of MIC for drug to MIC for ethambutol against Mycobacterium tuberculosis H37Rv after 28 days by agar dilution method; assay type: functional

SMILES	MIC [1] [µM]	Ratio [2]
Cc1ccc([C@@H]2C(c3ccc(Cl)cc3)=NO[C@]23CN([C@H](C)c2ccccc2)CCC3=O)cc1	6.82 (≈ 3.13 µg/mL)	–
C[C@H](c1ccccc1)N1CCC(=O)[C@]2(C1)ON=C(c1ccc(Cl)cc1)[C@H]2c1cccc2ccccc12	25.2 (≈ 12.5 µg/mL)	–
C[C@H](c1ccccc1)N1CCC(=O)[C@]2(C1)ON=C(c1ccc(Cl)cc1)[C@H]2c1ccc(Cl)cc1	3.25 (≈ 1.56 µg/mL)	–
C[C@H](c1ccccc1)N1CCC(=O)[C@@]2(C1)ON(c1ccccc1)[C@H](c1ccccc1)[C@@H]2c1ccccc1Cl	5.98 (≈ 3.13 µg/mL)	–
C[C@H](c1ccccc1)N1CCC(=O)[C@@]2(C1)[C@@H](c1ccccc1)ON(c1ccccc1)[C@@H]2c1ccccc1	25.6 (≈ 12.5 µg/mL)	–
C[C@H](c1ccccc1)N1CCC(=O)[C@]2(C1)ON(c1ccccc1)[C@@H](c1ccccc1)[C@H]2c1cccs1	6.33 (≈ 3.13 µg/mL)	–
C[C@H](c1ccccc1)N1CCC(=O)[C@@]2(C1)ON=C(c1ccc(Cl)cc1)[C@H]2c1ccccc1	14.1 (≈ 6.25 µg/mL)	–
C[C@H](c1ccccc1)N1CCC(=O)[C@]2(C1)ON=C(c1ccccc1)[C@H]2c1cccc2ccccc12	27.1 (≈ 12.5 µg/mL)	–
Cc1ccc([C@H]2[C@@H](c3ccc(Cl)cc3)[C@@]3(CN([C@H](C)c4ccccc4)CCC3=O)ON2c2ccccc2)cc1	11.6 (≈ 6.25 µg/mL)	–
Cc1ccc([C@@H]2[C@H](c3ccccc3)N(c3ccccc3)O[C@]23CN([C@H](C)c2ccccc2)CCC3=O)cc1	12.4 (≈ 6.25 µg/mL)	–
C[C@H](c1ccccc1)N1CCC(=O)[C@]2(C1)ON(c1ccccc1)[C@@H](c1ccccc1)[C@H]2c1ccccc1	25.6 (≈ 12.5 µg/mL)	–
C[C@H](c1ccccc1)N1CCC(=O)[C@]2(C1)ON=C(c1ccccc1)[C@H]2c1ccccc1Cl	7.03 (≈ 3.13 µg/mL)	–
Cc1ccc([C@@H]2[C@H](c3ccc(Cl)cc3)[C@]3(CN([C@H](C)c4ccccc4)CCC3=O)ON2c2ccccc2)cc1	23.3 (≈ 12.5 µg/mL)	–
Cc1ccc([C@@H]2C(c3ccccc3)=NO[C@]23CN([C@H](C)c2ccccc2)CCC3=O)cc1	14.7 (≈ 6.25 µg/mL)	–
Cc1ccc([C@@H]2[C@H](c3ccc(C)cc3)[C@]3(CN([C@H](C)c4ccccc4)CCC3=O)ON2c2ccccc2)cc1	3.02 (≈ 1.56 µg/mL)	2.5
C[C@H](c1ccccc1)N1CCC(=O)[C@]2(C1)ON=C(c1ccccc1)[C@H]2c1ccc(Cl)cc1	14.1 (≈ 6.25 µg/mL)	–

SMILES	MIC [1] [µM]	Ratio [2]
Cc1ccc([C@H]2[C@@H](c3cccs3)[C@@]3(CN([C@H](C)c4ccccc4)CCC3=O)ON2c2ccccc2)cc1	24.6 (≈ 12.5 µg/mL)	–
Cc1ccc([C@H]2[C@@H](c3ccccc3Cl)[C@@]3(CN([C@H](C)c4ccccc4)CCC3=O)ON2c2ccccc2)cc1	11.6 (≈ 6.25 µg/mL)	–
C[C@H](c1ccccc1)N1CCC(=O)[C@]2(C1)ON(c1ccccc1)[C@@H](c1ccccc1)[C@H]2c1ccccc1Cl	23.9 (≈ 12.5 µg/mL)	–
Cc1ccc([C@@H]2[C@H](c3ccccc3Cl)[C@]3(CN([C@H](C)c4ccccc4)CCC3=O)ON2c2ccccc2)cc1	11.6 (≈ 6.25 µg/mL)	–
C[C@H](c1ccccc1)N1CCC(=O)[C@@]2(C1)ON(c1ccccc1)[C@H](c1ccccc1)[C@@H]2c1ccccc1	25.6 (≈ 12.5 µg/mL)	–
Cc1ccc([C@H]2[C@@H](c3ccccc3)N(c3ccccc3)O[C@@]23CN([C@H](C)c2ccccc2)CCC3=O)cc1	24.9 (≈ 12.5 µg/mL)	–
C[C@H](c1ccccc1)N1CCC(=O)[C@]2(C1)ON=C(c1ccc(Cl)cc1)[C@H]2c1ccccc1Cl	3.25 (≈ 1.56 µg/mL)	–
Cc1ccc([C@@H]2[C@H](c3ccccc3)[C@]3(CN([C@H](C)c4ccccc4)CCC3=O)ON2c2ccccc2)cc1	49.7 (≈ 25 µg/mL)	–
Cc1ccc([C@H]2N(c3ccccc3)O[C@H](c3ccccc3)[C@@]23CN([C@H](C)c2ccccc2)CCC3=O)cc1	24.9 (≈ 12.5 µg/mL)	–
Cc1ccc([C@@H]2[C@H](c3ccc(C)cc3)N(c3ccccc3)O[C@]23CN([C@H](C)c2ccccc2)CCC3=O)cc1	6.06 (≈ 3.13 µg/mL)	–
C[C@H](c1ccccc1)N1CCC(=O)[C@]2(C1)ON=C(c1ccccc1)[C@H]2c1ccccc1	60.9 (≈ 25 µg/mL)	–
Cc1ccc([C@H]2[C@@H](c3ccccc3)[C@@]3(CN([C@H](C)c4ccccc4)CCC3=O)ON2c2ccccc2)cc1	49.7 (≈ 25 µg/mL)	–
CC[C@@H](CO)NCCN[C@@H](CC)CO [ETHAMBUTOL]	7.64 (≈ 1.56 µg/mL)	–
NNC(=O)c1ccncc1 [ISONIAZID]	0.36 (≈ 0.0494 µg/mL)	–
CO[C@H]1/C=C/O[C@@]2(C)Oc3c(C)c(O)c4c(O)c(c(/C=N/N5CCN(C)CC5)c(O)c4c3C2=O)NC(=O)/C(C)=C\C=C\[C@H](C)[C@H](O)[C@@H](C)[C@@H](O)[C@@H](C)[C@H](OC(C)=O)[C@@H]1C [RIFAMPIN]	0.12 (≈ 0.0988 µg/mL)	–
